Measurements from different studies.
Compare with care: the assays were run in different laboratories. pIC50, pKd, pKi: −log10 of the molar value.
HTR1D: 5-hydroxytryptamine receptor 1D (HTR1D, Homo sapiens, UniProt P28221)
Dipeptidyl peptidase 8: Dipeptidyl peptidase 8 (Homo sapiens, UniProt Q6V1X1)

SMILES	target	observed	action	technique	pH	endpoint	result
NCCC[C@H](N)C(=O)O	Arginase (Schistosoma mansoni, UniProt Q6WVP6)	enzyme activity	inhibitor	absorbance	–	pKi	2.72
COc1ccc(C(=O)CCN2CCN(c3ccccc3OC)CC2)cc1	HTR1D	ligand displacement	–	radioligand	–	pKi	7.21
CSCC[C@H](NC(=O)[C@@H]1CCCN1C(=O)CNC(=O)c1ccc2c(c1)C(=O)OC21c2ccc(O)cc2Oc2cc(O)ccc21)C(=O)N[C@@H](CCC(N)=O)C(=O)N[C@H](C(=O)N[C@@H](CO)C(=O)N[C@H](C(=O)N1CCC[C@H]1C(=O)N[C@@H](CCCCN)C(=O)N[C@@H](CC(N)=O)C(=O)NCC(=O)O)[C@@H](C)OP(=O)(O)O)[C@@H](C)O	Serine/threonine-protein kinase PLK2, polo-box (PLK2, Homo sapiens, UniProt Q9NYY3)	binding	–	FP	–	pKd	7.30
C[C@]12CCc3c(ccc4cc(O)ccc34)[C@@H]1CCC2=O	ksi (Comamonas testosteroni, UniProt P00947)	enzyme activity	inhibitor	absorbance	–	pKi	5.30
O=C(NO)c1ccccc1	Histone deacetylase 6, CD2 (hdac6, Danio rerio, UniProt F8W4B7)	enzyme activity	inhibitor	fluorescence	–	pIC50	5.47
CC[C@H]1NC(=O)[C@@H]2CSC(=N2)[C@H](Cc2ccccc2)N(C)C(=O)[C@@H]2CCCN2C(=O)[C@H](C(C)C)N(C)C(=O)[C@H](Cc2ccccc2)OC(=O)[C@H](C)[C@@H](C)NC(=O)[C@@H]([C@@H](C)O)NC(=O)[C@@H](CC(C)C)N(C)C(=O)[C@@H]2CSC1=N2	Dipeptidyl peptidase 8	enzyme activity	inhibitor	–	–	pIC50	5.19
Cn1cc(-c2cc(F)cc(N3CCn4c(cc5c4CCCC5)C3=O)c2CO)cc(Nc2ccc(N3CCN(C4COC4)CC3)cn2)c1=O	Tyrosine-protein kinase Yes (YES1, Homo sapiens, UniProt P07947)	enzyme activity	inhibitor	FRET	–	pKi	6.20
CC(C)C[C@@H]1C(=O)N[C@H]([C@@H](C)O)C(=O)N[C@H](C)[C@@H](C)C(=O)O[C@@H](Cc2ccccc2)C(=O)N(C)[C@@H](C(C)C)C(=O)N2CCC[C@H]2C(=O)N(C)[C@H](Cc2ccccc2)C2=N[C@@H](CS2)C(=O)N[C@H](C)C2=N[C@@H](CS2)C(=O)N1C	Dipeptidyl peptidase 8	enzyme activity	inhibitor	–	–	pIC50	4.78
COc1ccccc1N1CCN(Cc2coc3c(Cl)cc(Cl)cc3c2=O)CC1	HTR1D	ligand displacement	–	radioligand	–	pKi	5.69
OC12CCCCC1C(c1ccccc1)NCC2 (stereo not shown)	Sodium-dependent serotonin transporter (Slc6a4, Rattus norvegicus, UniProt P31652)	ligand displacement	–	radioligand	–	pKi	< 4.70
C[C@H](NC(=O)[C@@H](CCC(=O)O)NC(=O)CN1CCN(CC(=O)O)CCN(CC(=O)O)CCN(CC(=O)O)CC1)C(=O)N[C@@H](Cc1ccc(O)cc1)C(=O)NCC(=O)N[C@@H](Cc1c[nH]c2ccccc12)C(=O)N[C@H](C(=O)N[C@@H](CC(=O)O)C(=O)N[C@@H](Cc1cccc2ccccc12)C(N)=O)c1ccccc1	Gastrin/cholecystokinin type B receptor (Rattus norvegicus, UniProt P30553)	ligand displacement	–	radioligand	–	pIC50	7.25
C#CCNC(=O)c1cc2ccc(N(CC)CC)cc2oc1=O	Acetylcholinesterase (Ache, Mus musculus, UniProt P21836)	enzyme activity	inhibitor	Ellman	pH 7.6	pIC50	6.00
CC(C)[C@H](NC(=O)[C@H](CCCNC(=N)N)NC(=O)N[C@@H](Cc1ccccc1)C(=O)O)C(=O)N[C@H](C=O)CCCNC(=N)N	Transmembrane protease serine 2 (TMPRSS2, Homo sapiens, UniProt O15393)	enzyme activity	inhibitor	fluorescence	pH 8	pIC50	6.42
Cc1cccc(N2CCN(Cc3coc4ccc(Cl)cc4c3=O)CC2)c1C	HTR1D	ligand displacement	–	radioligand	–	pKi	6.26
CC(C)Cc1ccc([C@@H](C)C(=O)O)cc1	Histone acetyltransferase KAT2B (KAT2B, Homo sapiens, UniProt Q92831)	enzyme activity	inhibitor	mobility shift	–	pIC50	~2.22
CCCCCc1cc(O)c2c(c1)OC(C)(CCC=C(C)C)C=C2 (stereo not shown)	Polyunsaturated fatty acid 5-lipoxygenase (ALOX5, Homo sapiens, UniProt P09917)	enzyme activity	inhibitor	–	–	pIC50	5.80
